Measurements reported in paper PMC6310869 (CPT: Pharmacometrics & Systems Pharmacology, 2018).
“Also recorded” adds a separate entry of the source.

Columns and labels:
CYP2D6 [1] = biological target: T1, CYP2D6 (Homo sapiens, UniProt P10635); conditions: ref Simcyp; cited from earlier work
[2] = logP by shaking octanol/water, HPLC quantification; type: physicochemical
In short: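 Shake-flask method: octanol-saturated water holding test compound (~26 mg/mL) was shaken with an equal volume of water-saturated octanol for 1 hour at 23°C. Compound quantified by HPLC in each separated phase.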

[3] = Plasma protein binding in fresh human plasma by ultrafiltration; type: in vitro ADME
In short: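 Fresh human plasma spiked with test compound at 5, 10 and 75 μg/mL and incubated 0.5 hours at 37°C. Ultrafiltration followed by LC-MS/MS of both the ultrafiltrate and the originally spiked plasma.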

CYP3A4/5 [4] = experiment: Direct inhibition; type: in vitro ADME; conditions: human, pooled human liver microsomes, probe midazolam (1'-hydroxylation)
CYP2D6 [5] = biological target: T1, CYP2D6; experiment: Direct inhibition; type: in vitro ADME
CYP2B6 = biological target: T2, CYP2B6 (Homo sapiens, UniProt P20813); type: in vitro ADME; conditions: pooled human liver microsomes, probe efavirenz (8-hydroxylation)
T2 sequence (P20813 1-491): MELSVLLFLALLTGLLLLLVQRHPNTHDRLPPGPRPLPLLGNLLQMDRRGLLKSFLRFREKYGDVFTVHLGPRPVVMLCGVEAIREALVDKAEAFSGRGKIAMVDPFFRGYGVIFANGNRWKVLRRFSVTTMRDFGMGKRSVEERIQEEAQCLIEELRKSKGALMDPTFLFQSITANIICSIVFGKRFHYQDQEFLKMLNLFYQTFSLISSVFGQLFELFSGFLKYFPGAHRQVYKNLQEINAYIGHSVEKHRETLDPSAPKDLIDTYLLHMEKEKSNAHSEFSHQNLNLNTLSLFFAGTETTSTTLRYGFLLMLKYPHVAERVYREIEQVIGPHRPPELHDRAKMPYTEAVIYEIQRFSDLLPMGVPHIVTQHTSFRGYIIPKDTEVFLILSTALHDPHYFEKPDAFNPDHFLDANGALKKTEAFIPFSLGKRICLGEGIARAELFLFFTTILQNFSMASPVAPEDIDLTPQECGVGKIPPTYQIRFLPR

CYP3A4/5 [6] = type: in vitro ADME; conditions: human, pooled human liver microsomes, probe midazolam (1'-hydroxylation)
CYP3A4 mRNA = experiment: Induction in primary cultures of cryopreserved human hepatocytes; type: cell-based; conditions: 1 μM, once daily for 3 days, 3 donors
In short: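 Primary cultures of cryopreserved human hepatocytes, 3 white donors as independent evaluations. Dosed once daily for 3 days with test compound (1, 2.5, 10 μM), vehicle, 25 μM flumazenil (negative control) or 20 μM rifampicin (positive control). Cells lysed and total RNA harvested; CYP3A4 mRNA quantified by RT-PCR.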

human hepatocytes = experiment: Cell integrity of hepatocyte cultures; type: cell-based; conditions: for Lactate dehydrogenase release: 3 days
In short: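 Cryopreserved primary human hepatocytes from 3 white donors, dosed once daily for 3 days with test compound (1, 2.5, 10 μM), vehicle, 25 μM flumazenil (negative control) or 20 μM rifampicin (positive control). Cell integrity judged by lactate dehydrogenase release into the culture medium and by microscopic review of morphology and confluency.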

[7] = Clinical pharmacokinetics, phase I study in patients with solid tumors; type: in vivo; conditions: human, plasma, iv
CYP2D6 [8] = biological target: T1, CYP2D6; experiment: In vitro time-dependent inhibition of CYP2D6; type: in vitro ADME; conditions: in vitro data
[9] = patients; cited from earlier work
CYP3A4 = conditions: ref Simcyp; cited from earlier work
CYP3A = conditions: cited from earlier work

T1 sequence (P10635 whole entry): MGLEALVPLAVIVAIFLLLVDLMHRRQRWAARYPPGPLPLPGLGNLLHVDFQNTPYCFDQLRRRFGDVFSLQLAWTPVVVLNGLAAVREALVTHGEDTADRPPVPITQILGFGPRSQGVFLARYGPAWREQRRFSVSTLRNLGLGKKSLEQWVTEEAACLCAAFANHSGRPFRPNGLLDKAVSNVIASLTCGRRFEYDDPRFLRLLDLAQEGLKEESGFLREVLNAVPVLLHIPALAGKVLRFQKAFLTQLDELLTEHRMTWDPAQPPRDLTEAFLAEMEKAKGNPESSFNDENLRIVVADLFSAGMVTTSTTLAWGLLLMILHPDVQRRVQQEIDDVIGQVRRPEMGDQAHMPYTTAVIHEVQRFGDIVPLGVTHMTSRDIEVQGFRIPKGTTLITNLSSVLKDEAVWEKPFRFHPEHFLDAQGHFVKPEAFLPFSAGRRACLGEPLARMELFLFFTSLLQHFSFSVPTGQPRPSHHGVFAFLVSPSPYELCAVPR

**Q.** With `COc1ccc2c(c1)[C@]13CCCC[C@@H]1[C@H](C2)N(C)CC3` [Dextromethorphan] as the molecule, how does the “fmCYP (fraction of substrate metabolized by CYP)” value (CYP2D6 [1]) read?
**A.** 0.72

**Q.** What does the source list for `Cn1c(COP(=O)(NCCBr)NCCBr)cnc1[N+](=O)[O-]` [Evofosfamide, [1‐methyl‐2‐nitro‐1H‐imidazole‐5‐yl] methyl N, N’‐bis [2‐bromoethyl] diamidophosphate]?
**A.** logP at 1 hour [2]: 0.92; fraction unbound at 0.5 h [3]: 0.455; Ki at 5 min (CYP3A4/5 [4]): 141 µM; Ki (CYP2D6 [5]): 85.3 µM; KI (inactivation) (CYP2B6): 3200 µM; kinact (CYP2B6): 0.000533 s⁻¹; KI (inactivation) (CYP3A4/5 [6]): 370 µM; kinact (CYP3A4/5 [6]): 0.000417 s⁻¹; Effect on CYP3A4 mRNA (CYP3A4 mRNA): no increase; also recorded: No induction; Microscopic evaluation of toxicity (human hepatocytes; 1 μM, day 3, some signs of toxicity in third preparation): no signs of toxicity in two of the three donor cells; Lactate dehydrogenase release (human hepatocytes; 10 μM, versus control incubations): higher; Lactate dehydrogenase release (human hepatocytes; 1 and 2.5 μM): comparable to control incubations; Microscopic evaluation of toxicity (human hepatocytes; 2.5 and 10 μM): Toxicity was observed in all donor cells; Vd [7]: 0.43 L/kg; clearance [7]: 1060 mL/min; Time-dependent inhibition of CYP2D6 (CYP2D6 [8]): not time‐dependent; Elimination half-life [9]: 48.6 min

**Q.** Which “fmCYP (fraction of substrate metabolized by CYP)” value (CYP3A4) does the source give for `Cc1ncc2n1-c1ccc(Cl)cc1C(c1ccccc1F)=NC2` [Midazolam] here?
**A.** 0.96

**Q.** What about the “Fraction escaping gut metabolism in the absence of inhibitor (fG)” value (CYP3A) of the same molecule?
**A.** 0.57
